Consider 1 molecule from ChEMBL document CHEMBL4350961, “Discovery of Pyrrolo[3,2- d]pyrimidin-4-one Derivatives as a New Class of Potent and Cell-Active Inhibitors of P300/CBP-Associated Factor Bromodomain” (J Med Chem, 2019).

The test system of data set [1] is Receptor-type tyrosine-protein kinase FLT3 (Homo sapiens), P36888 [D835Y]. Put plainly: Inhibition of recombinant human Flt3 D835Y mutant (564 to end residues) at 10 uM using EAIYAAPFAKKK as substrate measured after 40 mins in presence of [gamma33P]ATP by scintillation counting method.
In data set [2] the target is cGMP-dependent protein kinase 2 (Homo sapiens) (UniProt Q13237). Put plainly: Inhibition of recombinant full-length human PRKG2 at 10 uM using KKLRRTLSFAEPG as substrate measured after 40 mins in presence of [gamma33P]ATP by scintillation counting method.
Data set [3] deals with Interleukin-1 receptor-associated kinase 1 (Homo sapiens) (UniProt P51617). Put plainly: Inhibition of recombinant human IRAK1 (194 to end residues) at 10 uM using myelin basic protein as substrate measured after 40 mins in presence of [gamma33P]ATP by scintillation counting method.
Data set [4] addresses CREB-binding protein (Homo sapiens) (UniProt Q92793). Put plainly: Binding affinity to human partial length CREBBP (R1081 to G1197 residues) expressed in bacterial expression system at 1 uM by BROMOscan assay. In a few lines: (§1)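 BROMOscan bromodomain cross-screen run by an outside service, compound at 1 µM against 32 recombinant bromodomains. Binding given as percent of control.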

The test system of data set [5] is Epidermal growth factor receptor (Homo sapiens), P00533 [L861Q]. Kind of data set: Inhibition of recombinant human EGFR L861Q mutant (696 to end residues) at 10 uM using poly(Glu, Tyr) 4:1 as substrate measured after 40 mins in presence of [gamma33P]ATP by scintillation counting method.
The target of data set [6] is Cyclin-dependent kinase 1/cyclin B1 (Homo sapiens) (UniProt P06493+P14635). Put plainly: Inhibition of recombinant full-length human CDK1/cyclinB at 10 uM using histone H1 as substrate measured after 40 mins in presence of [gamma33P]ATP by scintillation counting method. In kind it is protein-complex assay.
The subject of data set [7] is Tyrosine-protein kinase ABL1 (Homo sapiens), P00519 [Q252H]. Put plainly: Inhibition of recombinant human ABL Q252H mutant (27 to end residues) at 10 uM using EAIYAAPFAKKK as substrate measured after 40 mins in presence of [gamma33P]ATP by scintillation counting method.
Data set [8] has as its target Bromodomain testis-specific protein (Homo sapiens) (UniProt Q58F21). Kind of data set: Binding affinity to human partial length BRDT bromodomain 1 (N21 to E137 residues) expressed in bacterial expression system at 1 uM by BROMOscan assay. An outline of the steps:
as §1

The target in data set [9] is Ribosomal protein S6 kinase alpha-4 (Homo sapiens) (UniProt O75676). Put plainly: Inhibition of recombinant human MSK2 (2 to end residues) at 10 uM using GRPRTSSFAEGKK as substrate measured after 40 mins in presence of [gamma33P]ATP by scintillation counting method.
Data set [10] concerns the target Cyclin-dependent kinase 5/CDK5 activator 1 (Homo sapiens) (UniProt Q00535+Q15078). Put plainly: Inhibition of recombinant full-length human CDK5/p25 at 10 uM using histone H1 as substrate measured after 40 mins in presence of [gamma33P]ATP by scintillation counting method. Type of data set: protein-complex assay.
Data set [11] addresses Dual specificity mitogen-activated protein kinase kinase 3 (Homo sapiens) (UniProt P46734). Put plainly: Inhibition of human MKK3 at 10 uM by radiometric method. In a few lines: (§2)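 Kinase panel of 422 kinases screened by Eurofins KinaseProfiler at a single test-compound concentration of 10 µM.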
For data set [12], the target named is Mitogen-activated protein kinase kinase kinase kinase 2 (Homo sapiens) (UniProt Q12851). Put plainly: Inhibition of recombinant human GCK at 10 uM using myelin basic protein as substrate measured after 40 mins in presence of [gamma33P]ATP by scintillation counting method.
The target in data set [13] is Serine/threonine-protein kinase MRCK alpha (Homo sapiens) (UniProt Q5VT25). Put plainly: Inhibition of recombinant human MRCKalpha (1 to 473 residues) at 10 uM using KKRNRTLTV as substrate measured after 40 mins in presence of [gamma33P]ATP by scintillation counting method.
Data set [14] deals with Calcium/calmodulin-dependent protein kinase kinase 2 (Homo sapiens), Q96RR4 [T85S]. Put plainly: Inhibition of recombinant full-length human CAMKk2 T85S mutant at 10 uM using calmodulin as substrate measured after 40 mins in presence of [gamma33P]ATP by scintillation counting method.
Data set [15] deals with Tyrosine-protein kinase ABL1 (Homo sapiens), P00519 [T315I]. Put plainly: Inhibition of recombinant human ABL T315I mutant (27 to end residues) at 10 uM using EAIYAAPFAKKK as substrate measured after 40 mins in presence of [gamma33P]ATP by scintillation counting method.
The target of data set [16] is Tyrosine-protein kinase receptor TYRO3 (Homo sapiens) (UniProt Q06418). Kind of data set: Inhibition of human RSE (451 to end residues) using KVEKIGEGTYGVVYK as substrate measured after 40 mins in presence of [gamma33P]ATP by scintillation counting method. In a few lines: as §2
Data set [17] addresses Bromodomain and WD repeat-containing protein 1 (Homo sapiens) (UniProt Q9NSI6). Kind of data set: Binding affinity to human partial length WDR9 bromodomain 2 (A1310 to E1430 residues) expressed in bacterial expression system at 1 uM by BROMOscan assay. An outline of the steps: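 Outsourced competition-binding profiling (BROMOscan) at a single concentration of 1 µM against 32 recombinant bromodomains; binding expressed as percentage of control.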

Data set [18] concerns the target Serine/threonine-protein kinase Nek1 (Homo sapiens) (UniProt Q96PY6). Put plainly: Inhibition of recombinant human NEK1 (1 to 505 residues) at 10 uM using RLGRDKYKTLRQIRQ as substrate measured after 40 mins in presence of [gamma33P]ATP by scintillation counting method.
The test system of data set [19] is Tyrosine-protein kinase BTK (Homo sapiens), Q06187 [R28H]. Put plainly: Inhibition of full-length recombinant human BTK R28H mutant at 10 uM using LSNLYHQGKFLQTFCGSPLYRRR as substrate measured after 40 mins in presence of [gamma33P]ATP by scintillation counting method. An outline of the steps: as §2
Data set [20] has as its target SRSF protein kinase 3 (Homo sapiens) (UniProt Q9UPE1). Kind of data set: Inhibition of recombinant full-length human MSSK1 at 10 uM using ERMRPRKRQGSVRRRV as substrate measured after 40 mins in presence of [gamma33P]ATP by scintillation counting method.
A short description of data set [21]: Oral bioavailability in Sprague-Dawley rat at 10 mg/kg administered via gavage by LC-MS/MS analysis. As to conditions: in vivo. In kind it is ADME, organism-based.
Data set [22] concerns the target Serine/threonine-protein kinase ULK2 (Homo sapiens) (UniProt Q8IYT8). Kind of data set: Inhibition of human ULK2 (1 to 306 residues) using casein as substrate measured after 40 mins in presence of [gamma33P]ATP by scintillation counting method.
Data set [23] has as its target Serine/threonine-protein kinase PAK 4 (Homo sapiens) (UniProt O96013). Put plainly: Inhibition of recombinant human PAK4 (295 to end residues) at 10 uM using myelin basic protein as substrate measured after 40 mins in presence of [gamma33P]ATP by scintillation counting method.
Data set [24] deals with Mitogen-activated protein kinase kinase kinase 20 (Homo sapiens) (UniProt Q9NYL2). Kind of data set: Inhibition of recombinant full-length human ZAK at 10 uM using MBP as substrate measured after 40 mins in presence of [gamma33P]ATP by scintillation counting method.

Activity calls are given as the source filed them. The calls are words filed in the database; no cut-off is given here.

Sequence of Tyrosine-protein kinase receptor TYRO3 (Homo sapiens) (Q06418 whole entry, the tested form may be a part): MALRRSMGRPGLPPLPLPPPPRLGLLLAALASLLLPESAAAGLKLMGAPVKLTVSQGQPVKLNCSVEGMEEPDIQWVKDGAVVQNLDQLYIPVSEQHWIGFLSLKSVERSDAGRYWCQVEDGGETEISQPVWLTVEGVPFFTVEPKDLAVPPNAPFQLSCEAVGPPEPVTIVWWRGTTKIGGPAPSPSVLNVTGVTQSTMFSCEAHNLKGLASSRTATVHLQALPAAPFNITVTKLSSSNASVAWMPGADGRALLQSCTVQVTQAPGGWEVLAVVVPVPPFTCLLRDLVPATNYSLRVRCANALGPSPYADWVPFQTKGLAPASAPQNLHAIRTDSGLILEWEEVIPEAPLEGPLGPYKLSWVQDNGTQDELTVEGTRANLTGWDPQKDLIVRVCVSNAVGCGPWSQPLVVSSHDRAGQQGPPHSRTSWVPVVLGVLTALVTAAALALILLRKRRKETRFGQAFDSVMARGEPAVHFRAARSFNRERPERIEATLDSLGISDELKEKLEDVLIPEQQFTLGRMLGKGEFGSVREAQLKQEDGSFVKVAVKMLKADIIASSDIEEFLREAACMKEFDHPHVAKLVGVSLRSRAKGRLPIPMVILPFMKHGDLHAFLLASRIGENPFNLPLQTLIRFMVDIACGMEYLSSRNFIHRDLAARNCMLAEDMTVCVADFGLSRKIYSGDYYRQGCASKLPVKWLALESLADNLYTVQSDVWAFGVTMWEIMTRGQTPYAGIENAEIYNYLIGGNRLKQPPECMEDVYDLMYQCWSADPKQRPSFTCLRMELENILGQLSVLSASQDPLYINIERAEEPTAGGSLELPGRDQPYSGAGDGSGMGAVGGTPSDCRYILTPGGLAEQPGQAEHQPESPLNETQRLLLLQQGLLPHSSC
Sequence of Ribosomal protein S6 kinase alpha-4 (Homo sapiens) (O75676 whole entry, looked up): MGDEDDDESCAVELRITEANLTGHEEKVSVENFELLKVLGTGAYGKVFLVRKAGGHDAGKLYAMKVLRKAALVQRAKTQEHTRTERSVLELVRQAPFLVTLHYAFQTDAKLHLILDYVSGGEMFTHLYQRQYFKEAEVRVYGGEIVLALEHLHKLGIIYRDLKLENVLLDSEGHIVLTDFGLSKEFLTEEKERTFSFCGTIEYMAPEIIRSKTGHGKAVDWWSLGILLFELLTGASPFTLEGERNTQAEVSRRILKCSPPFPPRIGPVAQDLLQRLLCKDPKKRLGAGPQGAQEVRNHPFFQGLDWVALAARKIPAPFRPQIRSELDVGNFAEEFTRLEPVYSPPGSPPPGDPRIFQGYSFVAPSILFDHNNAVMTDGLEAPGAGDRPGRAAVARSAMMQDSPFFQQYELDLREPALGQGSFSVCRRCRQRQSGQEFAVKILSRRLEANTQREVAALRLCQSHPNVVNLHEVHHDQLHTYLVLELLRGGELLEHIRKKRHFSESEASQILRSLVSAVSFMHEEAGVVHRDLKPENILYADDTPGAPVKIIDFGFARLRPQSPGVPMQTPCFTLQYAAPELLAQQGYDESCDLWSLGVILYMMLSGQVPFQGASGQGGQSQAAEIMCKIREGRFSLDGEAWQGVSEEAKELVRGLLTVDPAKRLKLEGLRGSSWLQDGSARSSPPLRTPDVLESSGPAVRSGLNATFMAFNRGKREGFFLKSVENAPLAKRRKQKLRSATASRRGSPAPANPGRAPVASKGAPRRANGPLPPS
Sequence of Interleukin-1 receptor-associated kinase 1 (Homo sapiens) (P51617 whole entry, looked up, the tested form may be a part): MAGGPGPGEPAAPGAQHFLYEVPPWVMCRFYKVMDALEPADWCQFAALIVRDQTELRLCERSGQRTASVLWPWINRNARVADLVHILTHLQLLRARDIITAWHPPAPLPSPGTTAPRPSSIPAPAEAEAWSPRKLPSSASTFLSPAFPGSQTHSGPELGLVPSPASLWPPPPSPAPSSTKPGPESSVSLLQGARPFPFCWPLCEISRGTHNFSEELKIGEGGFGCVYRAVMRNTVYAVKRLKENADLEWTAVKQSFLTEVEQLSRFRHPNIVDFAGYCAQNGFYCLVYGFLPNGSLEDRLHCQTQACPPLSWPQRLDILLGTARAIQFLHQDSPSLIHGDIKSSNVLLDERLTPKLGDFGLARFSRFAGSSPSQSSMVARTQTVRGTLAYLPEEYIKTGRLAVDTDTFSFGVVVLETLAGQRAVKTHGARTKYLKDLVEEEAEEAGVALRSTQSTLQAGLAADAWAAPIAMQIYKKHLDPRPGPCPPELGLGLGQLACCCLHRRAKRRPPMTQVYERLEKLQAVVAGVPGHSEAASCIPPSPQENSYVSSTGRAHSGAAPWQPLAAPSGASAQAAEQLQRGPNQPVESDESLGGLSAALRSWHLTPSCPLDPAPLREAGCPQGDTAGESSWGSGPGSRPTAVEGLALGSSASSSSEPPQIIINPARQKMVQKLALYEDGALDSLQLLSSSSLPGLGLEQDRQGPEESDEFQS
Sequence of Dual specificity mitogen-activated protein kinase kinase 3 (Homo sapiens) (P46734 whole entry): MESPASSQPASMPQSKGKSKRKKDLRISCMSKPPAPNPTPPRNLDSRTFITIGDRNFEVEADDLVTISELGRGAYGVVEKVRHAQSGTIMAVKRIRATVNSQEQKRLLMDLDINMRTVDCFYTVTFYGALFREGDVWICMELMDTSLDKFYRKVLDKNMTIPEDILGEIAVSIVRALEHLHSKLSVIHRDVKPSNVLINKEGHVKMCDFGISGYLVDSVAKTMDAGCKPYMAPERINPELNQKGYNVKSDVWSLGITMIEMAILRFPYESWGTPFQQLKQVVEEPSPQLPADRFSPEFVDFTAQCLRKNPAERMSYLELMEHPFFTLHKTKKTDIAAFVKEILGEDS
Sequence of Mitogen-activated protein kinase kinase kinase 20 (Homo sapiens) (Q9NYL2 2-800 limits assumed): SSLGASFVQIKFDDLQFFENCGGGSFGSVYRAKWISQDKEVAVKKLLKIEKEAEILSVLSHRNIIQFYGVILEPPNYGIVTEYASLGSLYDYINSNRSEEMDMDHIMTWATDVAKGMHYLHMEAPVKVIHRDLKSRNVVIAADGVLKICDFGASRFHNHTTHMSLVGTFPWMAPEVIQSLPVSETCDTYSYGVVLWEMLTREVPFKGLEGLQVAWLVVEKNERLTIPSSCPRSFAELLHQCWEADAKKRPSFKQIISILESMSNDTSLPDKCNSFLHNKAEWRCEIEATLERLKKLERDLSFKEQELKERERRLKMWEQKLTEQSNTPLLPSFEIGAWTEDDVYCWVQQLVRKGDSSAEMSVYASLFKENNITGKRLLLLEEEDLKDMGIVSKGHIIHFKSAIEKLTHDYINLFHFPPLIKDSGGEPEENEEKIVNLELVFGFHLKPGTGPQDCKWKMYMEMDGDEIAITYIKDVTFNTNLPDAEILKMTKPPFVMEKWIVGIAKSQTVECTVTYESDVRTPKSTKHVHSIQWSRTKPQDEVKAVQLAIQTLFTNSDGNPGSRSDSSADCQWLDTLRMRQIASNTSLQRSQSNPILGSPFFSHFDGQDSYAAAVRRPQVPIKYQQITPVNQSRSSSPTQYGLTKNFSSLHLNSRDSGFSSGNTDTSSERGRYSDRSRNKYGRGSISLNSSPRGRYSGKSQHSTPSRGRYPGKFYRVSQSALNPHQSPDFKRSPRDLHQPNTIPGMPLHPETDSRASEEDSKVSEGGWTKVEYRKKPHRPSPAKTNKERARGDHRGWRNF
Sequence of Serine/threonine-protein kinase Nek1 (Homo sapiens) (Q96PY6 whole entry, the tested form may be a part): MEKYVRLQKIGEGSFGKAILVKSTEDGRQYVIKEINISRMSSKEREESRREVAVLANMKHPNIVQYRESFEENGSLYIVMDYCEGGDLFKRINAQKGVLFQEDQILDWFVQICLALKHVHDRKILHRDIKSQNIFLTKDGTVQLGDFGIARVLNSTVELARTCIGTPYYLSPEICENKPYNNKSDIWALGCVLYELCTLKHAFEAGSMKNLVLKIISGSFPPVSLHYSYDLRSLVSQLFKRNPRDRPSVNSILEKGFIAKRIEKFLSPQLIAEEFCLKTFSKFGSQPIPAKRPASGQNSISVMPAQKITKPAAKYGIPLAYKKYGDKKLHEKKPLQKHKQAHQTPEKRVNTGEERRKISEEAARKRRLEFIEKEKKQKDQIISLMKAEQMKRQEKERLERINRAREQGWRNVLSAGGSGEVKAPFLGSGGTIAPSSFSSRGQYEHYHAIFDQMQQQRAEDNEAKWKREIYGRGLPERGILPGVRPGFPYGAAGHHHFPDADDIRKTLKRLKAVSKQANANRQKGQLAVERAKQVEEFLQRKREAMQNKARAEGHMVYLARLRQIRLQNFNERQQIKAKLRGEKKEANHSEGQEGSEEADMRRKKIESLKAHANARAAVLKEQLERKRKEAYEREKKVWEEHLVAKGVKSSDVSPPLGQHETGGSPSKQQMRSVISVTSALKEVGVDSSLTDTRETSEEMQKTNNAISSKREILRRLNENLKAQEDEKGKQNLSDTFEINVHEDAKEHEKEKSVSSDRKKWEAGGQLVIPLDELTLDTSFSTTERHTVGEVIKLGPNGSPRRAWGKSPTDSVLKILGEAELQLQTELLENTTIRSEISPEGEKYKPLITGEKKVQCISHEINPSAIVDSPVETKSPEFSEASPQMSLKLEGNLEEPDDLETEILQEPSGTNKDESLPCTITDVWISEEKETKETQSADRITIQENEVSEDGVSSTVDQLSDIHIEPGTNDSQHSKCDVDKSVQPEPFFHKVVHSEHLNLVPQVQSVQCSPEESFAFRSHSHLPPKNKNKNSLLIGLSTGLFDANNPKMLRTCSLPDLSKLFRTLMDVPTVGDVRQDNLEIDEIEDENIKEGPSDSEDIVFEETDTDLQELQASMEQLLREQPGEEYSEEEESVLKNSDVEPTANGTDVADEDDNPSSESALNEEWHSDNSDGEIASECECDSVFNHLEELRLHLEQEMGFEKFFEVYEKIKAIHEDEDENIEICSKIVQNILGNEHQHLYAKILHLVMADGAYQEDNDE

For orientation: bioavailability means dose-corrected exposure relative to a reference, in per cent. Read a low bioavailability as little systemic uptake. As for `CN1C[C@H](Nc2nc3cc[nH]c3c(=O)n2C)C[C@H](c2ccc3c(c2)OCCO3)C1`, the inhibition entry in [1], in data set [2], in data set [3], in [5], in data set [6] and in data set [7] was “inactive” throughout. Besides, the inhibition entry in [9], in data set [10], in data set [11], in [12], in data set [13] and in [14] was “inactive” each time. The inhibition entry in data set [15], in data set [16], in data set [18], in data set [19], in data set [20] and in [22] was “inactive” in each case. The inhibition result in data set [23] and in [24] was “inactive” throughout. Moreover, the outcome in data set [4], in data set [8] and in data set [17] was inactive. In [21], the bioavailability worked out at 52%.
